According to ChEMBL document CHEMBL2321871, “A novel class of oral direct renin inhibitors: highly potent 3,5-disubstituted piperidines bearing a tricyclic p3-p1 pharmacophore” (J Med Chem, 2013):
One block for each molecule: values may come before it.

Legend:
Renin [1] = target: T1, Renin (Homo sapiens, UniProt P00797); assay: Inhibition of human recombinant renin using fluorescence-quenched (RE(EDANS)IHPFHLVIHTK(Dabcyl)R as substrate incubated for 1 hr prior to substrate addition measured after 1 hr by fluorescence polarization assay
T1 sequence (P00797 whole entry): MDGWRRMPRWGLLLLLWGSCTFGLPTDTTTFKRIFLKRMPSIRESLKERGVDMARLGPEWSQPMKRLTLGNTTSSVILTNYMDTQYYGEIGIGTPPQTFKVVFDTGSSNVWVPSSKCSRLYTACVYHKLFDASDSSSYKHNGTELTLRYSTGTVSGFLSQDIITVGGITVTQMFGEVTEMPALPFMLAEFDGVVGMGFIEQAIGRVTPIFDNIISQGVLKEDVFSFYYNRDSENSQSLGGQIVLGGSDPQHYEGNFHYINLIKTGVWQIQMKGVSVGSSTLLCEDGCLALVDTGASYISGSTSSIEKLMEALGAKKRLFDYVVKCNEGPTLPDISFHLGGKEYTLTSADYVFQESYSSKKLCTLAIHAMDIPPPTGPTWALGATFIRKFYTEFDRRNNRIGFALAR

Rattus norvegicus [2] = assay: Antihypertensive activity in telemetered hypertensive double-transgenic rat model expressing human renin angiotensinogen assessed as time required for 50 % recovery at 30 mg/kg, po; type: functional
How it was run: (§1)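 Telemetered hypertensive double-transgenic rats given a single oral dose (6 or 30 mg/kg); mean arterial blood pressure monitored for maximal reduction from pre-treatment baseline and time to 50% recovery to baseline.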

[3] = Plasma clearance in Sprague-Dawley rat at 2 mg/kg, iv and 6 mg/kg, po by HPLC analysis; type: ADME, organism-based
How it was run: (§2)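 Fed Sprague–Dawley rats dosed at 2 mg/kg i.v. and 6 mg/kg p.o.; plasma levels followed over 24 h to derive oral AUC(0-24 h), Cmax, t1/2, plasma clearance, Vdss and oral bioavailability.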

[4] = Volume of distribution at steady state in Sprague-Dawley rat at 2 mg/kg, iv and 6 mg/kg, po by HPLC analysis; type: ADME, organism-based; settings: in vivo, read-out: Vdss; how it was run: as §2
Beta-secretase 1 = Beta-secretase 1 (Homo sapiens, UniProt P56817); assay: Inhibition of human recombinant BACE1 expressed in baculovirus-infected SF9 cells using fluorescence-quenched RE(EDANS)-EVNLDAEF-K(DABSYL)-R as substrate incubated for 1 hr prior to substrate addition measured after 1 hr by fluorescence polarization assay
Cytochrome P450 3A4 = Cytochrome P450 3A4 (Homo sapiens, UniProt P08684); assay: Time dependent inhibition of CYP3A4 (unknown origin); type: ADME; settings: TDE = time-dependent effect
Cathepsin E = target: T2, Cathepsin E (Homo sapiens, UniProt P14091); assay: Inhibition of human recombinant cathepsin E expressed in Escherichia coli using fluorescence-quenched Ac-E-D(EDANS)-KPILFFRLG-K(Dabcyl)-E-Amid as substrate incubated for 1 hr prior to substrate addition measured after 1 hr by fluorescence polarization assay
T2 sequence (P14091 whole entry): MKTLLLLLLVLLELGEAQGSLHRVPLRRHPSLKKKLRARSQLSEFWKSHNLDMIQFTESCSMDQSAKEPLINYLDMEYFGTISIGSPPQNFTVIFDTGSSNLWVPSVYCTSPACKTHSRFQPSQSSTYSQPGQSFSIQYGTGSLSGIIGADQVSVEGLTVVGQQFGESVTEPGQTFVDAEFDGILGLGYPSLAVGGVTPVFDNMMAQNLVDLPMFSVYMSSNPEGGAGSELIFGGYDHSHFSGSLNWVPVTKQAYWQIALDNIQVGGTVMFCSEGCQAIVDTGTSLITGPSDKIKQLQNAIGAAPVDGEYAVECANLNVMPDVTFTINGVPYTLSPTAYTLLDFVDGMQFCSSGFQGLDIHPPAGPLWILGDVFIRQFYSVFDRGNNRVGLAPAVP

[5] = AUC (0 to 24 hrs) in Sprague-Dawley rat at 6 mg/kg, po by HPLC analysis; type: ADME, organism-based; design: time < 24 hr, dose 6 mg/kg, route oral; settings: plasma; how it was run: as §2
Rattus norvegicus [6] = assay: Antihypertensive activity in telemetered hypertensive double-transgenic rat model expressing human renin and angiotensinogen assessed as reduction of mean arterial blood pressure at 6 mg/kg, po; type: functional, Artery; how it was run: as §1
Rattus norvegicus [7] = assay: Antihypertensive activity in telemetered hypertensive double-transgenic rat model expressing human renin and angiotensinogen assessed as reduction of mean arterial blood pressure at 30 mg/kg, po; type: functional, Artery; how it was run: as §1
Gastricsin = target: T3, Gastricsin (Homo sapiens, UniProt P20142); assay: Inhibition of human recombinant pepsin C expressed in Escherichia coli using fluorescence-quenched Dabcyl-E-R-Nle-F-L-S-F-P-EDANS as substrate incubated for 1 hr prior to substrate addition measured after 1 hr by fluorescence polarization assay
T3 sequence (P20142 whole entry): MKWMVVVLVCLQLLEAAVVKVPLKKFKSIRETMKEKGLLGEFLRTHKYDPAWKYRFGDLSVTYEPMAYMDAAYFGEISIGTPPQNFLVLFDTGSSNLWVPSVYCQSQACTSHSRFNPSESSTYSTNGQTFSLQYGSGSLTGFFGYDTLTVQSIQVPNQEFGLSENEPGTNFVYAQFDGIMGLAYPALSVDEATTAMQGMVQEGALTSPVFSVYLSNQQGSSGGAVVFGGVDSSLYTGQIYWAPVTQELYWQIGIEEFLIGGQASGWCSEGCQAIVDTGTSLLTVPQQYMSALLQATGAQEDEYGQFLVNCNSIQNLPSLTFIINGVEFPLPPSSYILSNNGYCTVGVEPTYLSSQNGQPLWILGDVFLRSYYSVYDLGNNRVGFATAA

Renin [8] = target: T1, Renin; assay: Inhibition of human plasma renin
[9] = Inhibition of human recombinant pepsin A expressed in Escherichia coli using fluorescence-quenched Dabcyl-E-R-Nle-F-L-S-F-P-EDANS as substrate incubated for 1 hr prior to substrate addition measured after 1 hr by fluorescence polarization assay
Cathepsin D = Cathepsin D (Homo sapiens, UniProt P07339); assay: Inhibition of human recombinant cathepsin D expressed in baculovirus-infected SF9 cells using fluorescence-quenched Ac-E-D(EDANS)-KPILFFRLG-K(Dabcyl)-E-Amid as substrate incubated for 1 hr prior to substrate addition measured after 1 hr by fluorescence polarization assay
[10] = Cmax in Sprague-Dawley rat at 6 mg/kg, po by HPLC analysis; type: ADME, organism-based; design: dose 6 mg/kg, route oral; settings: in vivo; how it was run: as §2
Rattus norvegicus [11] = assay: Antihypertensive activity in telemetered hypertensive double-transgenic rat model expressing human renin angiotensinogen assessed as time required for 50 % recovery at 6 mg/kg, po; type: functional; how it was run: as §1
Beta-secretase 2 = target: T4, Beta-secretase 2 (Homo sapiens, UniProt Q9Y5Z0); assay: Inhibition of human recombinant BACE2 expressed in baculovirus-infected SF9 cells using fluorescence-quenched RE(EDANS)-EVNLDAEF-K(DABSYL)-R as substrate incubated for 1 hr prior to substrate addition measured after 1 hr by fluorescence polarization assay
T4 sequence (Q9Y5Z0 whole entry): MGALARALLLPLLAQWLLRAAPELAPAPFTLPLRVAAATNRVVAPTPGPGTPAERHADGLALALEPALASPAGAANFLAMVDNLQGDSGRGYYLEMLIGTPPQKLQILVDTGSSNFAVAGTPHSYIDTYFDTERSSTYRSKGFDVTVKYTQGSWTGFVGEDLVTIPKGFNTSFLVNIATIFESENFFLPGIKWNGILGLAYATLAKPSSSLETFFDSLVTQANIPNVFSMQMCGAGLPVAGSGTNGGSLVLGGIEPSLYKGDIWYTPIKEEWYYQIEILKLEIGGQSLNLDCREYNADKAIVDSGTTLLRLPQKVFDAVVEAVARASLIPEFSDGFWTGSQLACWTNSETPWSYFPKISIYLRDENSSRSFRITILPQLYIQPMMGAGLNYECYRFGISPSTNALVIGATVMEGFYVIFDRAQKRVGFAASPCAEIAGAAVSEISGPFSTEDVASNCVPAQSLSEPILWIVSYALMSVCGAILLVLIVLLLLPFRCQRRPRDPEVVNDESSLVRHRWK

[12] = Half life in Sprague-Dawley rat at 2 mg/kg, iv and 6 mg/kg, po by HPLC analysis; type: ADME, organism-based; settings: in vivo; how it was run: as §2
[13] = Oral bioavailability in Sprague-Dawley rat at 6 mg/kg by HPLC analysis; type: ADME, organism-based; settings: in vivo; how it was run: as §2
Renin (Homo sapiens) = target: T5, Renin (Homo sapiens) (UniProt P00797); assay: Inhibition of human recombinant renin using fluorescence-quenched (RE(EDANS)IHPFHLVIHTK(Dabcyl)R as substrate at 100 uM incubated for 1 hr prior to substrate addition measured after 1 hr by fluorescence polarization assay
T5 sequence (whole entry): T1 sequence (P00797 whole entry)

Rattus norvegicus [14] = assay: Antihypertensive activity in po dosed telemetered hypertensive double-transgenic rat model expressing human renin and angiotensinogen assessed as reduction of mean arterial blood pressure; type: functional, organism-based; settings: Artery; how it was run: as §1
Renin [15] = target: T1, Renin; assay: Binding affinity to human recombinant renin by NMR titration analysis

Sequence of Beta-secretase 1 (P56817 whole entry): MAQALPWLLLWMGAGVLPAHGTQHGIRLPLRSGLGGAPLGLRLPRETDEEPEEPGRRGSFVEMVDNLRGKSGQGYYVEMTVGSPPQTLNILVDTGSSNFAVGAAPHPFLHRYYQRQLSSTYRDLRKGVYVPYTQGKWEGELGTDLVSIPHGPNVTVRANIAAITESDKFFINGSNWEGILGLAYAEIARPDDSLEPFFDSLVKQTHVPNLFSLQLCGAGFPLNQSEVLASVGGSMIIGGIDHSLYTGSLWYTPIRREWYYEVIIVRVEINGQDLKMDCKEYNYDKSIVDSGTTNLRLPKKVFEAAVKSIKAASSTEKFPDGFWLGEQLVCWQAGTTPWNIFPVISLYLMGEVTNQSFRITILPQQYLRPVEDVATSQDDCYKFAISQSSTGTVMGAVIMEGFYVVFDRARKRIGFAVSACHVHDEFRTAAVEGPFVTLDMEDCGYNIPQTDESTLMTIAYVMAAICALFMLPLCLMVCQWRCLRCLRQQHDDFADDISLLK
Sequence of Cytochrome P450 3A4 (P08684 whole entry): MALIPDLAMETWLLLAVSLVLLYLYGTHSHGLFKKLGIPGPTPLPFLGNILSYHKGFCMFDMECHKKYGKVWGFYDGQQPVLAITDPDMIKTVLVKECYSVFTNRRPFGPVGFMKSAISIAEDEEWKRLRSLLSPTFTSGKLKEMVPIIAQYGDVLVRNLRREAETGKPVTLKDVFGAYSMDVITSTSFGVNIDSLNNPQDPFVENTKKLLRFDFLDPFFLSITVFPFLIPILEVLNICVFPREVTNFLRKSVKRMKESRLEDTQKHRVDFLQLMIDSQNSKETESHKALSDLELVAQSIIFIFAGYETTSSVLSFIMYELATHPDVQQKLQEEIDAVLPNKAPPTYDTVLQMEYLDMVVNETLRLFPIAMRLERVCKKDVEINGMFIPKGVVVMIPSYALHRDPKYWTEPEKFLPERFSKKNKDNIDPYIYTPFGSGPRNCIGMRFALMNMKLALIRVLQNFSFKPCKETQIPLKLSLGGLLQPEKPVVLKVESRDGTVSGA
Sequence of Cathepsin D (P07339 65-162 limits assumed): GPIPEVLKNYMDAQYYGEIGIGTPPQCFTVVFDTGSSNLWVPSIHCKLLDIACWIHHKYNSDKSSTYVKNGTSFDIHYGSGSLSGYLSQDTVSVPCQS
Sequence of Cathepsin D (P07339 169-412 limits assumed): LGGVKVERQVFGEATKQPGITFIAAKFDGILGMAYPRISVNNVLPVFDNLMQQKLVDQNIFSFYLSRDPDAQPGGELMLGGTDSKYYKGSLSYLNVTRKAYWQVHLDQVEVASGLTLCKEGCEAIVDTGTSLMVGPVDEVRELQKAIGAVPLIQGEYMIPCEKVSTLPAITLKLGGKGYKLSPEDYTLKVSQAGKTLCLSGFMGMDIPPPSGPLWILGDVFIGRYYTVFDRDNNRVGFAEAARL

Structure (SMILES): Cc1ccc(S(=O)(=O)N[C@H]2CNC[C@@H](C(=O)NCC(c3ccccc3)c3ccccc3)C2)cc1 (racemic)
IC50 (Renin [1]): 1.2 µM

Structure (SMILES): Cc1ccc(S(=O)(=O)N[C@@H]2CNC[C@H](C(=O)NCC(c3ccccc3)c3ccccc3)C2)cc1
IC50 (Renin [1]): > 30 µM

Structure (SMILES): O=C(NCC1c2ccccc2Oc2ccccc21)C1CCCNC1 (racemic)
inhibition (Renin (Homo sapiens)): 0%

Structure (SMILES): COCCCCC1(CNC(=O)C2CCCNC2)c2ccccc2Oc2ccccc21 (racemic)
IC50 (Renin [1]): 4 µM

Structure (SMILES): COCCCCC1(CNC(=O)[C@@H]2CNC[C@H](NS(=O)(=O)c3ccc(C)cc3)C2)c2ccccc2Oc2ccccc21 [listing 2 of 2 here]
Activity (Rattus norvegicus [14]): Dose-dependent effect

Structure (SMILES): OC(CC1c2ccccc2Sc2ccccc21)CN1CCCC1 (racemic)
Kd (Renin [15]): > 500 µM | IC50 (Renin [1]): > 100 µM

Structure (SMILES): CC(O)CN1CC2c3ccccc3Nc3ccccc3C2C1 (racemic)
Kd (Renin [15]): > 500 µM | IC50 (Renin [1]): > 100 µM

Second part, led by results:

IC50 (Renin [1]): 0.09 µM
Structure (SMILES): Cc1ccc(S(=O)(=O)N[C@H]2CNC[C@@H](C(=O)NCC3c4ccccc4Oc4ccccc43)C2)cc1 (racemic)

IC50 (Renin [1]): 0.5 µM
Structure (SMILES): Cc1ccc(S(=O)(=O)N[C@H]2CNC[C@@H](C(=O)NCC(c3ccccc3)c3ccccc3)C2)cc1

clearance [3]: 43.3 mL/min/kg | Vd [4]: 5.3 L/kg | IC50 (Beta-secretase 1): > 30 µM | inhibition (INH) (Cytochrome P450 3A4): tde | IC50 (Cathepsin E): > 30 µM | AUC(0-t) at 24 h [5]: 0.75 µM·h | IC50 (Gastricsin): > 30 µM | IC50 (Renin [8]): 0.025 µM | IC50 [9]: > 30 µM | IC50 (Cathepsin D): > 30 µM | Cmax [10]: 222 nM | IC50 (Beta-secretase 2): > 30 µM | half-life [12]: 2.3 h | bioavailability [13]: 18% | IC50 (Renin [1]): 0.003 µM
Structure (SMILES): COCCCCC1(CNC(=O)[C@@H]2CNC[C@H](NS(=O)(=O)c3ccc(C)cc3)C2)c2ccccc2Oc2ccccc21 [listing 1 of 2 here]
Time (Rattus norvegicus [2]): 7.8 h | Activity (Rattus norvegicus [6]): 28 mmHg | Activity (Rattus norvegicus [7]): 58 mmHg | Time (Rattus norvegicus [11]): 3.1 h

IC50 (Renin [1]): 0.5 µM
Structure (SMILES): COCCCCC1(CNC(=O)[C@H]2CNC[C@@H](NS(=O)(=O)c3ccc(C)cc3)C2)c2ccccc2Oc2ccccc21

IC50 (Renin [1]): 0.004 µM
Structure (SMILES): COCCCCC1(CNC(=O)[C@@H]2CNC[C@H](NS(=O)(=O)c3ccc(C)cc3)C2)c2ccccc2Oc2ccccc21 (racemic)
